Experimental data gathered from unrelated publications.
Compare with care: the assays were run in different laboratories.
Target: Tyrosine-protein kinase Mer (MERTK, Homo sapiens, UniProt Q12866)
Residues used in one study (Q12866 21-999): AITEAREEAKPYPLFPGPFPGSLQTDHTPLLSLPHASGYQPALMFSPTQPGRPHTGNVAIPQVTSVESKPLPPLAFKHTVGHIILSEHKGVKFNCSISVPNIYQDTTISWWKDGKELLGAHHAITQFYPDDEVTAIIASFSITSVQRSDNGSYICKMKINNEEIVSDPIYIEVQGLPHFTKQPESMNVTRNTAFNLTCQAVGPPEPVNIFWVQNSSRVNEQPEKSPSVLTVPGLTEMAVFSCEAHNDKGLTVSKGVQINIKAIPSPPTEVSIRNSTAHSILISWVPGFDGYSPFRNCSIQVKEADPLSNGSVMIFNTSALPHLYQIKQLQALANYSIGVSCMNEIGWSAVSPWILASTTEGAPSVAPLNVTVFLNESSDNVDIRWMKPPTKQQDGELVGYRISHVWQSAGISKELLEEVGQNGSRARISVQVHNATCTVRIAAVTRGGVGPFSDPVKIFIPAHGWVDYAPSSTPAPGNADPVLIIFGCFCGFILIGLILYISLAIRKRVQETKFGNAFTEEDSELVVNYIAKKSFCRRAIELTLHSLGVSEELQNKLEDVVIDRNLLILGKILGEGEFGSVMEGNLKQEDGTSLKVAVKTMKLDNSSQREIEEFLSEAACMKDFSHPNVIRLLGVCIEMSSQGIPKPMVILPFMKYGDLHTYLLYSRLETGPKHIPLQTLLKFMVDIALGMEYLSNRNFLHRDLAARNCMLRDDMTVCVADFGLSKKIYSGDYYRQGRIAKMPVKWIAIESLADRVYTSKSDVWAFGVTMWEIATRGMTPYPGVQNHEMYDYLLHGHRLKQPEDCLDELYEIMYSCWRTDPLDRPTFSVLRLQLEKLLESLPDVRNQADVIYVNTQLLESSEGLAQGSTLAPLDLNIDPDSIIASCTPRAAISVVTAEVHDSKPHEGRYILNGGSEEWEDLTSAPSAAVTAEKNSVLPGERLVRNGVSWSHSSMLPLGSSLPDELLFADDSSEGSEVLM

| SMILES | test | conditions | remaining binding [%] |
| --- | --- | --- | --- |
| CN(C)c1nccc(-c2cnc3ncccn23)n1 | binding | 1 µM | 82 |
| O=C(N[C@H]1CCCCC/C=C\C2C[C@@]2(C(=O)O)NC(=O)[C@@H]2C[C@@H](Oc3ccncc3)CN2C1=O)OC1CCCC1 (stereo partly drawn) | binding, competition with immobilised ligand | 1 µM | 64 |
| C[C@@H](c1ccc(-n2cnc3c(N)ncnc32)cc1)N1CCc2nn(C)c(Cc3ccccc3)c2C1=O | binding, competition with immobilised ligand | 0.1 µM | 100 |
| Nc1ncc2c(n1)-c1c([nH]c3ccc(C#CC4CC4)cc13)CCCC2 | binding, competition with immobilised ligand | 1 µM | 100 |
| N[C@H]1CCN(c2nccc(-c3cnn4ncccc34)n2)C1 | binding | 1 µM | 100 |
| O=C(c1ccc(Nc2ncc(Cl)c(-c3cc4ccccc4s3)n2)cc1)N1CCC(N2CCCC2)CC1 | binding, competition with immobilised ligand | 1 µM | 1.8 |
| CCC(=O)N[C@H]1CC[C@@H](C(=O)N(C)c2ccc(-c3nc4ccccc4o3)cc2)C1 | cell-free assay, competition with immobilised ligand | 1 µM | 100 |
| C[C@H]1CCN(c2nccc(-c3cnn4ncccc34)n2)C1 | binding | 1 µM | 94 |
| CCN1CCN(Cc2ccc(C(=O)Nc3ccc(C)c(Oc4ccc5c(c4)CC(=O)N5)c3)cc2C(F)(F)F)CC1 | binding, competition with immobilised ligand | 1 µM | 100 |
| CN(C)c1ncnc(-c2ccc3nc(Nc4cc(CN5CCN(C(=O)CC(F)(F)F)CC5)ccn4)[nH]c3c2)c1Cl | cell-free assay, competition with immobilised ligand | 1 µM | 87 |
| CN(C)c1nccc(-c2cnn3ncccc23)n1 | binding | 1 µM | 87 |
| c1cncc(-c2cccc(Nc3nccc(NC4CCCCC4)n3)c2)c1 | binding, competition with immobilised ligand | 10 µM | 4.6 |
| O=C(NCCCN1CCOCC1)c1ccc(Nc2nccc(-c3cc4ccccc4s3)n2)cc1 | binding, competition with immobilised ligand | 1 µM | 45 |
| F[C@@H]1CCN(c2nccc(-c3cnn4ncccc34)n2)C1 | binding | 1 µM | 100 |
| Cc1cnc(Nc2ccc(C(=O)N3CCC(N4CCCC4)CC3)cc2)nc1-c1cc2ccccc2s1 | binding, competition with immobilised ligand | 1 µM | 0.7 |
| CC(=O)N1CCC(c2ccc(C(=O)NC(=N)N)cc2C(F)(F)F)CC1 | cell-free assay, competition with immobilised ligand | 1 µM | 81 |
| O=C(Nc1c[nH]nc1C(=O)NC1CCNCC1)c1cc(F)cc(F)c1 | binding, competition with immobilised ligand | 1 µM | 100 |
| C[C@@]1(Cc2ccc(C#N)cc2)C(=O)N(c2cc(Cl)cc(Cl)c2)c2ncc(C(=O)NC3(c4nc(C5CCC5)no4)CC3)n21 | cell-free assay, competition with immobilised ligand | 1 µM | 100 |
| COc1cnc(Nc2cccc(S(N)(=O)=O)c2)nc1N1CCN(c2ccccc2)CC1 | binding, competition with immobilised ligand | 1 µM | 65 |
| CCCOc1ccc([C@@H]2[C@@H](C(=O)O)[C@H](c3ccc4c(c3)OCO4)CN2CC(=O)Nc2c(CC)cccc2CC)cc1 | cell-free assay, competition with immobilised ligand | 1 µM | 97 |
| CN(c1nccc(-c2cnn3ncccc23)n1)C1CC1 | binding | 1 µM | 100 |
